Converted amounts (≈) assume the structure as drawn. “And” between values parts separate entries of the source, which are not always exact repeats. Identical values can stand only once. Like-named read-outs stand apart in the source and are kept apart here.
Columns and labels:
[1] = target: T1, PfDXR (Plasmodium falciparum, UniProt Q8IKG4); assay: DXR enzyme inhibition assay; format: biochemical; conditions: values in parentheses; compound at 100 μM
T1 sequence (Q8IKG4 73-488): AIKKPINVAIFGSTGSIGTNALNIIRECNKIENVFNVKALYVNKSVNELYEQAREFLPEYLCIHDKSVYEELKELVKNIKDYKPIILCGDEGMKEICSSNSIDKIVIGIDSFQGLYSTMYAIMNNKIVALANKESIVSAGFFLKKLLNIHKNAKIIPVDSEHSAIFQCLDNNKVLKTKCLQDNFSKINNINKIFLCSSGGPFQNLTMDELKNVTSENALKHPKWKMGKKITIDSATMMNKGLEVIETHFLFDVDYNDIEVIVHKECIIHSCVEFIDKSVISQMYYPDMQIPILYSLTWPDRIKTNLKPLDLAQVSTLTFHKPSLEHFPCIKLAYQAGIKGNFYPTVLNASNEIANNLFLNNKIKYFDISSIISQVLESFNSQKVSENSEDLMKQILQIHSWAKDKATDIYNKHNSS

[2] = target: T2, MtbDXR (Mycobacterium tuberculosis, UniProt P9WNS1); assay: DXR enzyme inhibition assay; format: biochemical; conditions: values in parentheses; compound at 100 μM
T2 sequence (P9WNS1 1-413): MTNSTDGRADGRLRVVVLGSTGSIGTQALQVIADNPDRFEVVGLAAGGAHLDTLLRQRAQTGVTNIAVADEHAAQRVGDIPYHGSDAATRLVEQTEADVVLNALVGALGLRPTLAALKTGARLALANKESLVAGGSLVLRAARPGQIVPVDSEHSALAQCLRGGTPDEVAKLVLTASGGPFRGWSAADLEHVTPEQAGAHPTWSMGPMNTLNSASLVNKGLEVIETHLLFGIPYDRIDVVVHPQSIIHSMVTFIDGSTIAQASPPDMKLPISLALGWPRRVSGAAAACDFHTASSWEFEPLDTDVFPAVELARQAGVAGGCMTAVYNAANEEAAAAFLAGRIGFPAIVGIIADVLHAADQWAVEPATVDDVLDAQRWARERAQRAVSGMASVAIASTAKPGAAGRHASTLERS

[3] = system: Pf3D7 parasites; assay: P. falciparum growth inhibition assay; format: cell-based, Plasmodium falciparum; conditions: read-out: Pf IC50, 3 days, PicoGreen DNA content
Outline: (§1)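 Asynchronous cultures of wild-type 3D7 and fosmidomycin-resistant had1 strain E1-C12 are kept at 2% hematocrit in supplemented RPMI-1640 with 0.5% Albumax, under 5% O2/5% CO2/90% N2 at 37 °C. Parasites are diluted to 0.5% parasitemia and exposed to 1.2 nM–492.4 μM test compound from the start. After 3 days, DNA is read with PicoGreen (ex 485/em 528 nm). IC50 comes from a 4-parameter nonlinear fit. Technical duplicates, biological triplicate.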

[4] = system: Mtb H37Rv; assay: microbe, parasite or virus in culture; format: cell-based, Mycobacterium tuberculosis; conditions: for Mtb MIC: value in parentheses, Mtb H37Rv, 2 weeks
[5] = system: Mtb H37Rv; conditions: cited from earlier work
[6] = system: Pf3D7 parasites; conditions: read-out: Pf IC50; P. falciparum parasites; cited from earlier work
[7] = system: HepG2 cells; assay: HepG2 cell inhibition; format: cell-based; conditions: Homo sapiens, HepG2, 24 h, read-out: HepG2 IC50
[8] = system: MEP pathway in P. falciparum parasites; assay: IPP rescue of inhibitor-treated P. falciparum; format: cell-based, Plasmodium falciparum; conditions: 125 μM IPP added to media
Outline: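 The rescue format is the standard 3-day growth assay with 125 μM IPP present throughout. Parasites are at 0.5% parasitemia and 2% hematocrit in supplemented RPMI-1640/Albumax, under 5% O2/5% CO2/90% N2 at 37 °C, with 1.2 nM–492.4 μM test compound. Growth is measured as PicoGreen DNA fluorescence and fitted to a 4-parameter dose–response curve. Technical duplicates, biological triplicate.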

[9] = system: had1 mutant Pf strain (E1-C12); assay: Growth inhibition of fosmidomycin-resistant had1 mutant P. falciparum; format: cell-based, Plasmodium falciparum; conditions: had1 mutant versus wild type 3D7
Outline: as §1

Diammonium [3-{acetyl[1-(4-trifluoromethylphenyl)ethoxy]amino}-1-(3,4-dichlorophenyl)propyl] phosphonate [Compound 6m]
Pf DXR percent remaining enzyme activity at 100 μM [1]: (74.69) percent
Mtb DXR percent remaining enzyme activity at 100 μM [2]: (59.60) percent
IC50 [3]: 79.2 ± 12.1 µM
Mtb MIC [4]: > 91 µM

Diammonium {3-[N-(benzyloxy)acetamido]-1-(3,4-dichlorophenyl)propyl} phosphonate [Compound 6b]
Pf DXR percent remaining enzyme activity at 100 μM [1]: (26.66) percent
Mtb DXR percent remaining enzyme activity at 100 μM [2]: (34.20) percent
IC50 [3]: 31.5 ± 7.85 µM
Mtb MIC [4]: > 214 µM

Diammonium [1-(3,4-dichlorophenyl)-3-[N-(4-phenylbutoxy)acetamido]propyl] phosphonate [Compound 6g]
Pf DXR percent remaining enzyme activity at 100 μM [1]: (25.64) percent
Mtb DXR percent remaining enzyme activity at 100 μM [2]: (99.10) percent
IC50 [3]: 63.3 ± 16.7 µM
Mtb MIC [4]: 3.1 µM

Diammonium (3-{N-[(4-bromophenyl) methoxy] acetamido}-1-(3,4-dichlorophenyl) propyl) phosphonate [Compound 6h]
Pf DXR percent remaining enzyme activity at 100 μM [1]: (53.07) percent
Mtb DXR percent remaining enzyme activity at 100 μM [2]: (72.30) percent
IC50 [3]: 67.8 ± 3.57 µM
Mtb MIC [4]: > 92 µM

O=CN(O)CCCP(=O)(O)O [1(Fos), Fosmidomycin]
Mtb MIC [5]: >500 μg mL^−1 and >500 (ref. [34]) μg mL^−1

CC(=O)N(O)CCCP(=O)(O)O [2(FR), FR900098]
IC50 [6]: 0.511 µM
Mtb MIC [5]: >500 μg mL^−1 and >500 (ref. [34]) μg mL^−1

Diammonium {3-[N-({[1,1′-biphenyl]-4-yl}methoxy)acetamido]-1-(3,4-dichlorophenyl) propyl} phosphonate [Compound 6d]
Pf DXR percent remaining enzyme activity at 100 μM [1]: (26.97) percent
Mtb DXR percent remaining enzyme activity at 100 μM [2]: (93.90) percent
IC50 [3]: 86.4 ± 10.1 µM
Mtb MIC [4]: 23.1 µM

COc1ccc(C(C)ON(CCC(c2ccc(Cl)c(Cl)c2)P(=O)(OCOC(=O)C(C)(C)C)OCOC(=O)C(C)(C)C)C(C)=O)cc1 (stereo not drawn) [Compound 7l, ({[1-(3,4-Dichlorophenyl)-3-{N-[1-(4-methoxyphenyl)ethoxy]acetamido}propyl]({[(2,2-dimethylpropanoyl)oxy]methoxy})phosphoryl}oxy)methyl 2,2-dimethylpropanoate]
MIC ([4]; Mycobacterium tuberculosis, H37RV, 336 h, read-out: Mtb MIC): 4.6 µg/mL (≈ 6.53 µM)
IC50 [7]: > 100 µg/mL and > 140 µM
IPP rescue of growth of drug-treated P. falciparum parasites [8]: rescues the growth
cross resistance of fosmidomycin-resistant had1 mutant Pf strain [9]: displayed increased resistance
